Data: ChEMBL document CHEMBL1130056, “Novel and selective partial agonists of 5-HT3 receptors. 2. Synthesis and biological evaluation of piperazinopyridopyrrolopyrazines, piperazinopyrroloquinoxalines, and piperazinopyridopyrroloquinoxalines” (J Med Chem, 1997)
pEC50, pIC50: −log10 of the molar value.

Assays:
[1] = molecular target: Serotonin 3 (5-HT3) receptor; test: Binding affinity against 5-hydroxytryptamine 3 receptor was measured using [3H]granisetron as radioligand; type: protein-complex assay
[2] = molecular target: 5-hydroxytryptamine receptor 1D (Sus scrofa, UniProt P79400); test: Binding affinity against 5-hydroxytryptamine 1D receptor was measured using [3H]5-HT as radioligand
Sequence of 5-hydroxytryptamine receptor 1D (P79400 whole entry): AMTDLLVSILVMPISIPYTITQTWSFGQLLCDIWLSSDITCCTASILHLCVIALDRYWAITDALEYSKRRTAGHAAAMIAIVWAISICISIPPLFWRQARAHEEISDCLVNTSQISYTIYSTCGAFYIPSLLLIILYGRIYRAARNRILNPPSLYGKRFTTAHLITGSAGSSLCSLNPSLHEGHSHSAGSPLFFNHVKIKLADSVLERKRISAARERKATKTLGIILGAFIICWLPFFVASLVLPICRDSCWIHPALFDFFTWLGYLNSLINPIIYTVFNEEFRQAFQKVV
Summary of the method: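 Pig frontal cortex and striatum membranes (0.8 mg protein/mL), 2 nM [3H]-5-OH-tryptamine with 1 μM spiperone and 50 nM mesulergine, 25 °C, 30 min, 50 mM Tris-HCl pH 7.4, 4 mM CaCl2, 10 μM pargyline. Nonspecific binding with 10 μM 5-HT. Expressed as log IC50 ± SEM.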

[3] = molecular target: 5-hydroxytryptamine receptor 2A (Bos taurus, UniProt Q75Z89); test: Binding affinity against 5-hydroxytryptamine 2A receptor was measured using [3H]ketanserin as radioligand
Sequence of 5-hydroxytryptamine receptor 2A (Q75Z89 whole entry): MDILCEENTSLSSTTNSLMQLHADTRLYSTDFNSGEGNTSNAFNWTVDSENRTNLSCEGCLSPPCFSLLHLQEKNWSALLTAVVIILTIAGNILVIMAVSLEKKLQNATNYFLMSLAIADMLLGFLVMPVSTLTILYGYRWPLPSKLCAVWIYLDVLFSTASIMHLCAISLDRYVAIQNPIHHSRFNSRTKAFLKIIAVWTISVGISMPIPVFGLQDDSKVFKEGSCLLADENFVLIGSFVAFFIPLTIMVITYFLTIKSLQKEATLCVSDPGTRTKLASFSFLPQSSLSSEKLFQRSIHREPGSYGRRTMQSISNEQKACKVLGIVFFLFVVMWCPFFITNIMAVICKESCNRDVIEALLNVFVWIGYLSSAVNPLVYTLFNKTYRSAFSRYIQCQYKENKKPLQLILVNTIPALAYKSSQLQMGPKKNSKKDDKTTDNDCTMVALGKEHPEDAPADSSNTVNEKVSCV
Summary of the method: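 Bovine frontal cortex membranes (0.6 mg protein/mL) with 0.8 nM [3H]ketanserin and 100 nM WB4101, 37 °C for 30 min, in 50 mM Tris-HCl pH 7.4 plus 5 mM MgCl2, 10 mM NaCl, 0.5 mM EDTA, 10 μM pargyline. 10 μM spiperone defined nonspecific binding. Reported as log IC50 ± SEM.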

[4] = molecular target: 5-hydroxytryptamine receptor 1B (Rattus norvegicus, UniProt P28564); test: Binding affinity towards 5-hydroxytryptamine 1B receptor was measured using [3H]5-HT as radioligand
Sequence of 5-hydroxytryptamine receptor 1B (P28564 whole entry): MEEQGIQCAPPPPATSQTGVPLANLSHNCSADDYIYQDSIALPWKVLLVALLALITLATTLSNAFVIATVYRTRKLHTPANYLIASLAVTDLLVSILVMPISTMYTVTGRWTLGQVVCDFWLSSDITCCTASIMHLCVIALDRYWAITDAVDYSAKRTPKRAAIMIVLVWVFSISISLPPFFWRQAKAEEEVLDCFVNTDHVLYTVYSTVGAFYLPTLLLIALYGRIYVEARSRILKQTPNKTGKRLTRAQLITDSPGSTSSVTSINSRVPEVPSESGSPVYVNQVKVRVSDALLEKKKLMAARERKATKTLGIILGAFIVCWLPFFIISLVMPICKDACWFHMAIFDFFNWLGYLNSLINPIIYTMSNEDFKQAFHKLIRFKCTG
Summary of the method: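 Rat frontal cortex and striatum membranes (0.8 mg protein/mL), 2 nM [3H]-5-OH-tryptamine, 1 μM spiperone, 50 nM mesulergine; 25 °C, 30 min; 50 mM Tris-HCl pH 7.4, 4 mM CaCl2, 10 μM pargyline. Nonspecific binding with 10 μM propranolol. Expressed as log IC50 ± SEM.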

Rattus norvegicus [5] = test: In Vivo 5-HT3 antagonist activity in the Von Bezold-Jarisch reflex in rats after intravenous dose of 120 (ug/kg); type: functional
Summary of the method: (§1)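 Urethane-anesthetized (1.25 g/kg ip) fasted male Crl:CD(SD)BR rats; heart rate from carotid cannula. Compound in saline iv via jugular vein, usually 5 min before 5-HT bolus (30 μg/kg iv).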

NG108-15 = test: In Vitro 5-HT3 agonist activity on the [14C]guanidinium accumulation in NG 108-15 cells.; type: functional, cell-based; conditions: Murinae
Summary of the method: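 NG 108-15 cells grown 2 days, washed, then incubated 10 min at 37 °C in HEPES buffer pH 7.4 with 10 mM guanidinium chloride, 200–250 nCi [14C]guanidinium, 10 μM substance P and drug. After ice-cold choline wash, cells dissolved in NaOH and radioactivity counted. EC50 from triplicates per concentration; mean ± SEM of three determinations.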

Rattus norvegicus [6] = test: In Vivo 5-HT3 agonist activity in the Von Bezold-Jarisch reflex decrease in heart rate in rats at 120 (ug/kg) dose.; type: functional
Summary of the method: (§2)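 Fasted male Crl:CD(SD)BR rats (280–320 g) under urethane (1.25 g/kg ip); heart rate from cannulated carotid artery. Compound in saline given iv via jugular cannula. Read-out is fall in heart rate as percent of pre-treatment baseline.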

[7] = molecular target: 5-hydroxytryptamine receptor 1A (Bos taurus); test: Binding affinity against 5-hydroxytryptamine 1A receptor was measured using [3H]8-OH-DPAT as radioligand
[8] = molecular target: 5-hydroxytryptamine receptor 2C (Sus scrofa); test: Binding affinity against 5-Hydroxytryptamine 2C Receptor was measured using [3H]N-methyl-mesulergine as radioligand
Rattus norvegicus [9] = test: In Vivo 5-HT3 antagonist activity in the Von Bezold-Jarisch reflex in rats at intravenous dose of 60 (ug/kg); type: functional; summary of the method: as §1
Rattus norvegicus [10] = test: In Vivo 5-HT3 antagonist activity in the Von Bezold-Jarisch reflex in rats and percent inhibition of bradycardia induced by 5-HT was reported; type: functional; conditions: read-out: ID50 (the source's name); summary of the method: as §1
Rattus norvegicus [11] = test: In Vivo 5-HT3 agonist activity in the Von Bezold-Jarisch reflex decrease in heart rate in rats at 60 (ug/kg) dose.; type: functional; summary of the method: as §2
Rattus norvegicus [12] = test: In Vivo 5-HT3 antagonist activity in the Von Bezold-Jarisch reflex in rats after intravenous dose of 60 (ug/kg); type: functional; summary of the method: as §1

| Structure (SMILES) | -Log IC50 [1] | pIC50 [2] | pIC50 [3] | pIC50 [4] | pIC50 [7] | pIC50 [8] | other results |
| --- | --- | --- | --- | --- | --- | --- | --- |
| COc1ccc2c(c1)nc(N1CCN(CCCCn3cccn3)CC1)c1cccn12 | < 4 | < 4.00 | 5.79 | 5.45 | – | – | – |
| c1ccc(CN2CCN(c3nc4cccnc4n4cccc34)CC2)cc1 | 12.09 | – | 4.82 | 4.88 | – | – | Inhibition (Rattus norvegicus [5]): 40%; pEC50 (NG108-15): 7.49; Inhibition (Rattus norvegicus [6]): 59% |
| Clc1ccc2c(c1)nc(N1CCN(Cc3ccc4c(c3)OCO4)CC1)c1cccn12 | 10.09 | 4.33 | < 4.00 | 4.84 | 5.02 | < 4.00 | – |
| C=CCN1CCN(c2nc3ccc4ncccc4c3n3cccc23)CC1 | 7.71 | 5.24 | 4.67 | 4.71 | – | – | – |
| c1cnc2c(c1)nc(N1CCNCC1)c1cccn12 | 8.83 | 5.77 | 4.84 | 6.82 | – | – | – |
| C=CCN1CCN(c2nc3cccnc3n3cccc23)CC1 | 11.4 | 6.02 | 4.60 | 6.69 | 6.93 | 6.43 | – |
| c1cnc2c(c1)nc(N1CCN(Cc3ccc4c(c3)OCO4)CC1)c1cccn12 | 9.1 | < 4.00 | 4.34 | 4.31 | – | – | – |
| CCOC(=O)N1CCN(c2nc3cccnc3n3cccc23)CC1 | 4.55 | < 4.00 | < 4.00 | < 4.00 | – | – | – |
| c1ccc(COc2ccc3nc(N4CCN(Cc5ccccc5)CC4)c4cccn4c3n2)cc1 | 4.43 | < 4.00 | < 4.00 | < 4.00 | 4.26 | < 4.00 | – |
| c1cnc2ccc3nc(N4CCN(Cc5ccc6c(c5)OCO6)CC4)c4cccn4c3c2c1 | 7.55 | 4.40 | 4.70 | 4.23 | – | – | – |
| c1ccc(CN2CCN(c3nc4ccc5ncccc5c4n4cccc34)CC2)cc1 | 7.51 | < 4.00 | < 4.00 | 4.01 | – | – | – |
| c1ccc(CN2CCN(c3ccc4nc(N5CCN(Cc6ccccc6)CC5)c5cccn5c4n3)CC2)cc1 | 7.06 | < 4.00 | < 4.00 | < 4.00 | < 4.00 | < 4.00 | – |
| COc1ccc2nc(N3CCN(Cc4ccccc4)CC3)c3cccn3c2n1 | 7.85 | < 4.00 | 4.15 | < 4.00 | – | – | – |
| CN1CCN(c2nc3cccnc3n3cccc23)CC1 | 9.01 | 6.02 | 5.10 | 6.61 | 7.01 | 6.56 | – |
| Clc1ccc2nc(N3CCN(Cc4ccccc4)CC3)c3cccn3c2c1 | 7.69 | < 4.00 | < 4.00 | < 4.00 | 4.05 | 4.35 | – |
| CN1CCN(c2nc3cc(C(F)(F)F)ccc3n3cccc23)CC1 | 5.88 | – | – | – | – | – | – |
| c1ccc(CN2CCN(c3nc4ccsc4n4cccc34)CC2)cc1 | 8.85 | – | – | – | – | – | pEC50 (NG108-15): 7.96; Inhibition (Rattus norvegicus [6]): 40%; Inhibition (Rattus norvegicus [9]): 42% |
| Clc1ccc2c(c1)nc(N1CCN(Cc3ccccc3)CC1)c1cccn12 | 9.54 | < 4.00 | < 4.00 | 4.72 | – | – | ED50 (Rattus norvegicus [10]): 0.0312 mg/kg; pEC50 (NG108-15): 7.28; Inhibition (Rattus norvegicus [6]): 0% |

| Structure (SMILES) | -Log IC50 [1] | pIC50 [2] | pIC50 [3] | pIC50 [4] | pIC50 [7] | pIC50 [8] | other results |
| --- | --- | --- | --- | --- | --- | --- | --- |
| Cc1ccnc2c1nc(N1CCN(Cc3ccc(F)cc3)CC1)c1cccn12 | < 4 | < 4.00 | < 4.00 | 4.15 | – | – | – |
| Clc1ccc(CN2CCN(c3nc4cccnc4n4cccc34)CC2)c(Cl)c1 | 5.89 | < 4.00 | < 4.00 | 4.11 | – | – | – |
| Fc1ccc(CN2CCN(Cc3nc4ccccc4n4cccc34)CC2)cc1 | 5.59 | 4.07 | 4.77 | 4.50 | – | – | – |
| c1ccc(N2CCN(c3nc4cccnc4n4cccc34)CC2)cc1 | 4.56 | < 4.00 | < 4.00 | < 4.00 | – | – | – |
| Fc1ccc(CN2CCN(c3nc4ccccc4n4cccc34)CC2)cc1 | 8.62 | < 4.00 | 4.33 | 4.42 | – | – | – |
| NCCc1c[nH]c2ccc(O)cc12 [SEROTONIN] | – | – | – | – | – | – | pEC50 (NG108-15): 6.53 |
| c1ccc(CN2CCN(c3ncccc3-n3cccc3)CC2)cc1 | 7.34 | 4.96 | 5.13 | 4.58 | – | – | – |
| Cc1ccc2c(c1)nc(N1CCN(Cc3ccc(F)cc3)CC1)c1cccn12 | 7.87 | < 4.00 | < 4.00 | 5.00 | 4.89 | < 4.00 | – |
| c1cc2c(N3CCNCC3)nc3ccsc3n2c1 | 7.92 | – | – | – | – | – | – |
| Fc1ccc(CN2CCN(c3nc4cc(Cl)ccc4n4cccc34)CC2)cc1 | 7.71 | < 4.00 | < 4.00 | < 4.00 | 4.39 | < 4.00 | – |
| c1ccc(CN2CCN(c3nc4ccccc4n4cccc34)CC2)cc1 | 9.45 | 4.62 | 4.98 | 4.89 | – | – | pEC50 (NG108-15): 7.74; Inhibition (Rattus norvegicus [11]): 54%; Inhibition (Rattus norvegicus [12]): 80% |
| COc1ccc2nc(N3CCN(Cc4ccc(F)cc4)CC3)c3cccn3c2n1 | 6.93 | < 4.00 | < 4.00 | < 4.00 | 4.25 | < 4.00 | – |
| C=CCN1CCN(c2nc3sccc3n3cccc23)CC1 | 9.04 | – | – | – | – | – | – |
| COc1ccc2c(c1)nc(N1CCN(Cc3ccc(F)cc3)CC1)c1cccn12 | 8.18 | < 4.00 | < 4.00 | 4.16 | – | – | ED50 (Rattus norvegicus [10]): 0.0754 mg/kg; pEC50 (NG108-15): 6.98; Inhibition (Rattus norvegicus [6]): 0% |
| Cc1ccnc2c1nc(N1CCN(Cc3ccccc3)CC1)c1cccn12 | 5.52 | < 4.00 | 4.29 | 4.36 | 4.30 | 4.24 | – |
| Fc1ccc(CN2CCN(c3nc4cccnc4n4cccc34)CC2)cc1 | 8.58 | 4.08 | 4.36 | 4.25 | 5.17 | 5.28 | – |
| Fc1ccc(CN2CCN(c3nc4sccc4n4cccc34)CC2)cc1 | 8.93 | – | – | < 4.00 | – | – | – |
